Here are results for 96 compounds from ChEMBL document CHEMBL4513216, “Probing the Open Global Health Chemical Diversity Library for Multistage-Active Starting Points for Next-Generation Antimalarials” (ACS Infect Dis, 2020).

The structures appear in SMILES notation.

A short description of the series: Toxicity liver stage against HepG2, at 10uM. Set-up: test concentration 10 uM, cell line HepG2-A16-CD81EGFP. The series is classed as cell-based. The following applies: human, HepG2-A16-CD81EGFP cells; read-out: INHIBITION
The method in brief: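 Uninfected HepG2-A16-CD81EGFP cells, 3 × 10^3 per well, 1536-well, plated on prespotted compound at 10 μM final, parasite-free screening media added to match infected plates; puromycin 10 μM positive, DMSO 0.5% negative; run in parallel with 48 h PbLuc assay at 37 °C, 5% CO2; viability by CellTiter-Glo luminescence, normalized to controls.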
As for `CCc1ccc(S(=O)(=O)N2CCC3(CC(C(=O)NC)=NO3)C2)cc1` (stereo unspecified), the cytotoxicity at 10 µM is -2.16%.
The value for `Cn1cc(CN2CCn3c(CNC(=O)c4cccn4C)cnc3C2)cn1` was -3.47%.
The value for `COCCC(=O)N1CCCC([C@@H]2C[C@H](C(F)F)n3ncnc3N2)C1` (stereo partly specified) was -1.28%; that for `CCOc1ccc(NC(=O)CN2CCN(c3nccn3C)CC2)cc1` was 4.05%.
As for `N#Cc1ccc2c(c1)CN(C(=O)c1nc[nH]n1)C2c1cnco1` (stereo unspecified), the cytotoxicity at 10 µM is -2.6%.
For the compound `CN1CCC(NC(=O)c2cc(C3CCCCC3)nc3ccccc23)CC1`, the cytotoxicity at 10 µM is -1.25%.
The same measure for `CC(=O)c1c(C)cc(C)c(Cn2ccnc2S(C)(=O)=O)c1C`: -0.657%; for `CCOC(=O)N1CCC(Nc2cc(CC)nc3c(C)c(C)nn23)CC1`: 11.8%.
On to `CN1CCN(c2ccccc2CNC(=O)Cc2ccccc2F)CC1`, for which the cytotoxicity at 10 µM is -1.1%.
The same measure for `NC(=O)C1CCCN1Cc1cccc(NC(=O)c2cc(Cl)cc(Cl)c2)c1` (stereo unspecified): 21.3%; for `Cn1c(CN2CCCC(Cn3cncn3)C2)nc2ccccc21` (stereo unspecified): -6.78%; for `COCc1cncc2c1CCN(C(=O)c1ccoc1C)C2`: -81.1%.
In the case of `COc1ccc(CC(=O)N2CC[C@@H]3NC(=O)CC[C@@H]32)cc1`, the cytotoxicity at 10 µM is -1.89%.
The same measure for `Cc1cnc(CN(Cc2ccc(Cl)s2)C2CCN(C)C2)o1` (stereo unspecified): 14.5%; for `CC(NC(=O)c1cccs1)C(=O)NS(=O)(=O)Cc1ccc(C#N)cc1` (stereo unspecified): 5.29%.
The same measure for `Cc1ccc2c(cnn2CCC(=O)NCc2csc(C3CC3)n2)c1`: 4.88%.
The same measure for `CN1CCOCC2(CCCN(C(=O)c3ccc(-n4cccc4)cc3)C2)C1` (stereo unspecified): -98%.
With `CC(C)N1CCCC(c2cc(C(F)(F)F)nc3nccn23)C1` (stereo unspecified), the cytotoxicity at 10 µM was -11.1%.
The same measure for `COCC(=O)N1CCC(c2cc(C(F)(F)F)n3ccnc3n2)CC1`: 1.44%; for `O=C(c1ccoc1)N1CCC2(CCC(=O)N2Cc2ccncc2)CC1`: -1%; for `Cc1n[nH]cc1CNCC1(c2ccccc2Cl)CCOCC1`: 8.16%.
The same measure for `CN(C)C1CCCN(C(=O)NCCC(=O)N2CCCCCC2)C1` (stereo unspecified): -6.45%; for `Cc1csc2ncn(C(C)Cc3cccnc3)c(=O)c12` (stereo unspecified): 6.9%.
The value for `Cc1cnc(N2Cc3cnn(Cc4ccc(F)cc4)c3C2)nc1N(C)C` was 6.02%.
Take `FC(F)(F)c1cc(C2CCN(c3cnccn3)CC2)n2ccnc2n1`: the cytotoxicity at 10 µM is -1.53%.
As for `COc1cn(-c2ccccc2)nc1C(=O)NCCN1CCCC(C)C1` (stereo unspecified), the cytotoxicity at 10 µM was 2.12%.
The value for `COc1ccc(CN2C[C@@H]3CN(Cc4ccoc4)C[C@@H]3C2=O)cc1` was -8.37%.
The value for `O=C(c1ccc(S(=O)(=O)NCc2ccon2)cc1)N1CCOCC1` was 3.08%.
The same measure for `CN1C(=O)CO[C@H]2CN(C(=O)Nc3ccc(F)cc3)C[C@H]21`: -2.22%; for `Cc1cc(S(=O)(=O)NCC2CNCCOC2)c(C)cc1Cl` (stereo unspecified): -0.708%.
Consider `CCCOc1ncccc1CNc1nnc(C)c(C)c1C#N`, for which the cytotoxicity at 10 µM is -14.3%.
The same measure for `CC1=NN(c2ccc(C(=O)OCCNC(=O)c3ccncc3)cc2)CC1`: -3.62%; for `N#Cc1ncn(CCC(=O)Nc2c(Cl)cccc2Cl)n1`: -11.4%; for `CN(CCC(F)(F)F)c1nc2ccccc2c(=O)[nH]1`: -5.11%.
The same measure for `CCc1nnc2n1CCN(C(=O)CN(CC)CC)C2`: -3.14%; for `CN1CCN(Cc2cccnc2)C2(CCN(c3ncccn3)C2)C1=O` (stereo unspecified): 1.31%; for `CC(C)C(C)NC(=O)Nc1cccc2c1CCN(S(C)(=O)=O)C2` (stereo unspecified): -11.3%.
Regarding `Cc1csc(N2CCCN(C3Cc4ccccc4C3)CC2)n1`, the cytotoxicity at 10 µM came to 10.3%.
The same measure for `CNC(=O)c1ccc(CNC(=O)c2ccc(Cl)cc2F)cc1`: 5.66%.
For `CCn1nnc2c1C(COCC(=O)N(C)C)CN(Cc1ccoc1)C2` (stereo unspecified), the cytotoxicity at 10 µM is -2.98%.
Turning to `O=C([C@@H]1C[C@@H]2CCN(CCc3ccccc3)C[C@H]2O1)N1CCCC1`, the cytotoxicity at 10 µM was found to be 0.307%.
The value for `CCOCC1CN(Cc2ccncc2)Cc2nn(C)cc21` (stereo unspecified) was -79.8%; that for `NC(=O)Cn1cc(NC(=O)N2CCCC(O)C2)cn1` (stereo unspecified) was -10.1%.
The same measure for `CCc1nc(C)cc(NC(C)C(=O)Nc2cc(F)ccc2C)n1` (stereo unspecified): -4.44%; for `Cn1ncc2c(N3CC[C@H](O)C3)nc(-c3ccncc3)nc21`: 4.63%; for `Fc1cnc(N2CCC3(CC2)CN(Cc2cccs2)CCO3)nc1`: 12.4%.
The value for `O=C(NCc1ccccn1)[C@@H]1CC[C@@H]2[C@@H](CCN2c2ncc(F)cn2)O1` was -74.8%.
For `CN(Cc1ccco1)[C@@H]1CN(Cc2ccncc2)C[C@@H]2CCCO[C@@H]21`, the cytotoxicity at 10 µM was determined as 0.361%.
For `Cn1nc2c(c1NC(=O)c1ccc(Cl)s1)CCC2`, the cytotoxicity at 10 µM was -1.51%.
Regarding `Cc1ccc(C)c(CN(C)Cc2nnc3ccccn23)c1`, the cytotoxicity at 10 µM was -10.5%.
The same measure for `Cc1ccc(CNCC2Cn3nnc(-c4cnn(C)c4)c3CO2)o1` (stereo unspecified): 2.42%; for `CSc1ccccc1C(=O)NCc1cc2n(n1)CCCN(CC(C)C)C2`: 3.05%.
The same measure for `CS(=O)(=O)N1CCOC2(CCCN(c3cnccn3)C2)C1` (stereo unspecified): -3.23%; for `O=C(NC[C@H]1OC[C@@H](NCc2cccs2)[C@@H]1O)N1CCOCC1`: -3.53%.
The same measure for `Cc1cn2c(n1)CCC(NC(=O)CCC1CC1)C2` (stereo unspecified): -9.69%; for `COc1ccc(CNC(=O)NCC(O)(c2cccs2)C2CC2)cc1` (stereo unspecified): 0.227%.
In the case of `CN(C)Cc1cncc2c1CCN(Cc1ccoc1)C2`, the cytotoxicity at 10 µM was -103%.
The value for `CC(C)c1cc(C(=O)N(Cc2ccncc2)CC2CCCO2)no1` (stereo unspecified) was 15.6%; that for `CNC(=O)c1ccc(-c2ccccc2)n1C` was -1.6%; that for `CCC(=O)N(CC)CCc1nccs1` was 9.66%.
As for `COCCCNC(=O)c1cc(-c2cnc(N(C)C)nc2)cn1CC1CC1`, the cytotoxicity at 10 µM was 2.28%.
Regarding `Cc1ccn(-c2ccc(NCc3cccnc3N3CCCCC3)nn2)n1`, the cytotoxicity at 10 µM stood at 3.09%.
On to `CCCS(=O)(=O)N1C[C@@H]2C[C@H](C(=O)Nc3cccnc3)[C@H](C1)O2`, for which the cytotoxicity at 10 µM is -78.8%.
The value for `O=C(NCC1(O)CCOCC1)c1ccn(-c2ccccc2F)n1` was -0.636%; that for `COc1ccc(C(=O)N2C[C@@H](C)[C@@](C)(O)C2)cc1N1CCOCC1` was 11.3%.
The value for `N#Cc1ccc(SCCC(=O)NC(N)=O)cc1` was -2.66%; that for `CCn1cc(Cl)c(C(=O)NCCOC)n1` was 7.05%.
The same measure for `CCc1nc2ccccc2c(=O)n1CC1(O)CCN(C(=O)COC)CC1`: -2.76%.
With `O=C(NCCNS(=O)(=O)c1cc(F)cc(F)c1)c1ccoc1`, the cytotoxicity at 10 µM is -1.33%.
The value for `CN(C)Cc1cnc2n1CCN(C(=O)Cc1ccsc1)CC2` was -3.95%; that for `Cc1cc(N2CCC(Cc3cccnc3)CC2)ncn1` was 1.96%; that for `COc1c(CNCC(=O)N2CCN(C)CC2)c(C(C)C)nn1C` was 7.45%.
Take `Cc1cc(-c2noc(C3CCS(=O)(=O)C3)n2)ccc1F` (stereo unspecified): the cytotoxicity at 10 µM came out at 8.22%.
Consider `CCOC(=O)c1n[nH]cc1-c1cncn1CCCn1nc(C)cc1C`, for which the cytotoxicity at 10 µM was -2.73%.
Take `O=C(Cn1ccnc1)N(CCO)CCSc1ccc(Cl)cc1`: the cytotoxicity at 10 µM worked out at 4.38%.
The value for `N#Cc1ccc(CN2CCN(C(=O)CCn3cncn3)CC2)cc1` was -7.06%.
The same measure for `Cc1ncnc(N2CCN(C(=O)C3CC4(CCNCC4)CN3)CC2)c1C` (stereo unspecified): -14.7%; for `CCN(CC)CCn1c(NC(=O)c2scnc2C)nc2ccccc21`: -27.5%; for `O=C(c1cocn1)N1C[C@H]2CCC[C@@]2(COCc2cccnc2)C1`: 7.35%.
The same measure for `CCCN(CC)Cc1ccc(C(=O)NCC2COCCO2)c(=O)[nH]1` (stereo unspecified): 4.78%.
As to `O=C(CSc1nnc(N2CCOCC2)s1)NC(=O)Nc1ccccc1`, the cytotoxicity at 10 µM came to 4.44%.
The same measure for `CSC(C)(C)CNC(=O)NC1CCSCC1`: 17.5%; for `O=C(NS(=O)(=O)c1ccccc1Cl)c1cccc2c1OCCO2`: -11%.
The same measure for `Cc1noc(C)c1CNC(=O)N1Cc2ccccc2N(C)CC1C` (stereo unspecified): -2.42%.
On to `Cc1nnc(CN(C)CCCOc2cccc(Cl)c2)o1`, for which the cytotoxicity at 10 µM worked out at 2.51%.
For the compound `COc1ccc(CNC(=O)CNc2ccccc2OC)cc1`, the cytotoxicity at 10 µM was -2.25%.
The value for `O=C1[C@@H]2CCN(Cc3ccoc3)C[C@@H]2OCCN1Cc1cccnc1` was -0.671%; that for `Cc1cccc(N2CC[C@H]3[C@H](CO[C@@H]3CN(C)Cc3ccco3)C2)n1` was 13.8%.
With `COCc1cccc(CNCc2c(C)nn(C)c2N2CCOCC2)c1`, the cytotoxicity at 10 µM was -8.93%.
The same measure for `O=C(NC1CC1)c1cnc2n1CCCC2`: -6.81%.
`COc1ccc(CN2C[C@H]3CC[C@@H](C2)N(S(=O)(=O)C2CC2)C3)cc1`: the cytotoxicity at 10 µM was -1.12%.
The same measure for `CC(C)Cn1cc(NC(=O)NC(C)(C)c2nccs2)cn1`: 7.44%; for `OCCn1cc(CN2CCN(CCOc3ccccc3)CC2)cn1`: -8.43%; for `Cc1nc(C)n(CC2CCCN(c3ncnc4ccsc34)C2)n1` (stereo unspecified): 42.4%.
Take `CC(C)(C#N)C(=O)Nc1nccn1Cc1ccc(Br)cc1`: the cytotoxicity at 10 µM was -47.5%.
The same measure for `Fc1ccc2nc([C@H]3CCNC3)[nH]c2c1`: 9.21%.
